For one compound, inhibition results are on record in ChEMBL document CHEMBL5126600, “Discovery of the First-in-Class G9a/GLP Covalent Inhibitors” (J Med Chem, 2022).

Test [1] deals with T1, Histone-lysine N-methyltransferase EHMT2 (Homo sapiens) (UniProt Q96KQ7).
T1 sequence (whole entry): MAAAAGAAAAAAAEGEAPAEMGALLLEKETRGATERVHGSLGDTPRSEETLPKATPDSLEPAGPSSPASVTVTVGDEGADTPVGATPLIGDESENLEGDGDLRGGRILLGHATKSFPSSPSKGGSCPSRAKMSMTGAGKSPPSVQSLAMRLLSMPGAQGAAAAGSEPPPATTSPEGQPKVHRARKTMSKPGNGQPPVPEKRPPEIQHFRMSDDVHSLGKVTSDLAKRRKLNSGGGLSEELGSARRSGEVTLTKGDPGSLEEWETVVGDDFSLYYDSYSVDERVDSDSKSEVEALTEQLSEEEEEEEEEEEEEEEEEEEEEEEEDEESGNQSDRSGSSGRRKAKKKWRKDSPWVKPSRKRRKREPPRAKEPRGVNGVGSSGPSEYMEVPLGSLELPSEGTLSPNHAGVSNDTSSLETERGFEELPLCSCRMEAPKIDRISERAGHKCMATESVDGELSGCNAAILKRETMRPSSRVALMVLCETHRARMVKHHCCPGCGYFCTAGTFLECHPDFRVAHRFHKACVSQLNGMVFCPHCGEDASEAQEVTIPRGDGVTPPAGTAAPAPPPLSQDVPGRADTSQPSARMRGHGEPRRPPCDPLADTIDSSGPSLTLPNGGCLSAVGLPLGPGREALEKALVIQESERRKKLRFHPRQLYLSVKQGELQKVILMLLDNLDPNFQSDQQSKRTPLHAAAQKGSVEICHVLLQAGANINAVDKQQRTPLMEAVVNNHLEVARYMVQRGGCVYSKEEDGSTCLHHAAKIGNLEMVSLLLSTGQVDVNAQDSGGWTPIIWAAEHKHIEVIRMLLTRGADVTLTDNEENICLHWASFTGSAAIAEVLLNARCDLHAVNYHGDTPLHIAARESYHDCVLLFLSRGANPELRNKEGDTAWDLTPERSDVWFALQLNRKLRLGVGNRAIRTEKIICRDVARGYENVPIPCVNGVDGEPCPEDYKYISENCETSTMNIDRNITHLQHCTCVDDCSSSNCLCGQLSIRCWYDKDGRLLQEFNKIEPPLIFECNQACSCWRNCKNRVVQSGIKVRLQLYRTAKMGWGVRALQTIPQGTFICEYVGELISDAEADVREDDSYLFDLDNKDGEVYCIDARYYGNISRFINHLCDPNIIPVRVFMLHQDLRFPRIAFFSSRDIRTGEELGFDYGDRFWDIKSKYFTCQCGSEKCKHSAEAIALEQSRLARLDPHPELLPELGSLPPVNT
The test can be described thus: Inhibition of human G9a (913 to 1193 residues) using H3 peptide as substrate in presence of SAM cofactor by scintillation counting method. The conditions noted are these: time 5-45 min, TDE = time-dependent effect. In short, it runs like this:
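Contracted scintillation proximity assay following 3H-methyl transfer from SAM (1 μM) to H3 peptide (0.05 μM) by G9a or GLP (5 nM each), with preincubation times of 5, 15 or 45 min; four replicates.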

Test [2] has as its target T1, Histone-lysine N-methyltransferase EHMT2 (Homo sapiens). The test can be described thus: Inhibition of human G9a (913 to 1193 residues) assessed as covalent modification by measuring G9a adduct formation by mass spectrometry. To be noted: time <= 120.0 min, TDE = time-dependent effect. The essentials:
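Purified G9a or GLP catalytic domain (5 μM) in 50 mM Tris-HCl pH 7.5, 150 mM NaCl incubated with 50 μM compound or DMSO at room temperature (1 h, or 30 and 60 min in time course); intact mass by ESI LC/MS-TOF; adduct % = adduct/(protein + adduct) × 100.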

For `C=CC(=O)Nc1cc(NC2CCN(C(C)C)CC2)c2cc(OC)c(OCCCN3CCCC3)cc2n1`, the inhibition result in test [1] and in test [2] was “Tde” throughout.
